This is an account of results in ChEMBL document CHEMBL1124068, “5-Methyl-2-pyrrolidone analogues of oxotremorine as selective muscarinic agonists” (J Med Chem, 1988).

The source made the active and inactive calls. Where only a bound is given, the exact number is not on record here.

What is called ED50 is the dose that gives a 50% effect, or the effect in half of the subjects. In general, Kd refers to a measure of binding affinity in units of concentration. Broadly, the LD50 is the dose expected to kill half of the subjects tested. Broadly, the EC50 is the concentration giving half of the maximal effect. The low end stands for an effect from little substance, the high end for a need for much substance.

The test system of data set [1] is Mus musculus. Put plainly: Central muscarinic activity administered intraperitoneally to mice, expressed as hypothermia. The class given is functional. To be noted: ip. The gist of the method:
(§1)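 Rectal temperature (probe ~25 mm) in male Swiss-Webster mice (24-32 g) after ip dosing at 20.5 ± 1.0 °C; six mice per dose, five to six doses, readings every 20 min for 3 h. Maximal fall from pretreatment used; ED50 from logistic fit.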

Data set [2] concerns Mus musculus. Put plainly: Tremorolytic activity administered intraperitoneally to mice. It counts as functional. The settings on record: ip. The gist of the method:
(§2)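 Antagonists given ip to groups of six or more male Swiss-Webster mice (24-32 g), six untreated controls; 20 min later iv oxotremorine ED50 for grade 2 intermittent spontaneous tremor found by up-and-down method. Dose doubling oxotremorine ED50 derived by linear regression; values are means ± standard errors.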

For data set [3], the system named is Mus musculus. Kind of data set: Central muscarinic activity administered intraperitoneally to mice, expressed as analgesia. The class given is functional. The settings on record: ip. Put shortly: (§3)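 Male Swiss-Webster mice (24-32 g), ip, 20.5 ± 1.0 °C; tail-flick test, 15 s cut-off, groups of ten at three to four dose levels. Reaction time above control mean plus 3 SD counted as increased; ED50 by probit analysis.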

The test system of data set [4] is Mus musculus. Put plainly: Muscarinic activity administered intraperitoneally to mice, expressed as salivation. It counts as functional. The settings on record: ip. Put shortly:
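Male Swiss-Webster mice (24-32 g) dosed ip at 20.5 ± 1.0 °C; salivation judged by pressing mouth onto absorbent tissue; threshold dose estimated by up-and-down method.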

The species named for data set [5] is Cavia porcellus. Put plainly: Equilibrium dissociation constant receptor complex, measured in guinea pig ileum. The class given is functional.
Data set [6] in a line: Acute toxicity administered intraperitoneally to mice. It counts as organism-based. The settings on record: mouse, in vivo, ip.
The species entered for data set [7] is Cavia porcellus. Put plainly: Maximum contractile response relative to that elicited by carbachol was measured in guinea pig ileum. It counts as functional. The gist of the method:
(§4)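 Isolated guinea pig ileum in Tyrode solution (pH 7.4) with 0.3 mM hexamethonium, 37 °C; isotonic contractions at 1 g tension. Cumulative agonist concentration-response curves, concentration raised stepwise by factor 2.15; maxima expressed relative to carbachol.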

Data set [8] is filed under the species Cavia porcellus. Kind of data set: Concentration that elicits 50% of its own maximum contractile response in guinea pig ileum. It counts as functional. The gist of the method: as §4
The species named for data set [9] is Cavia porcellus. Kind of data set: Maximum contractile response relative to that elicited by carbachol was measured in guinea pig urinary bladder. The class given is functional. Put shortly:
(§5)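 Guinea pig bladder strips in Krebs-Henseleit solution (pH 7.4) with 0.3 mM hexamethonium, 37 °C; isotonic recording at 1 g tension; cumulative agonist additions increased by factor 3.16; responses referenced to carbachol.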

For data set [10], the species on record is Cavia porcellus. Put plainly: Equilibrium dissociation constant receptor complex, measured in guinea pig urinary bladder. It counts as functional.
The species named for data set [11] is Cavia porcellus. Kind of data set: Efficacy relative to that of carbachol. The class given is functional.
For data set [12], the species on record is Cavia porcellus. Kind of data set: Efficacy relative to that of carbachol (guinea pig urinary bladder). The class given is functional.
The species named for data set [13] is Cavia porcellus. Put plainly: Concentration that elicits 50% of its own maximum contractile response in guinea pig urinary bladder. The class given is functional. The gist of the method: as §5
Data set [14] concerns Mus musculus. Put plainly: Tremorolytic activity administered intraperitoneally to mice; c = no significant blockade was observed. The class given is functional, organism-based. Put shortly:
as §2

Data set [15] concerns Mus musculus. Kind of data set: Central muscarinic activity administered intraperitoneally to mice, expressed as hypothermia; d = no effect was observed. The class given is functional, organism-based. Put shortly: as §1
Data set [16] has as its system Mus musculus. Put plainly: Central muscarinic activity administered intraperitoneally to mice, expressed as analgesia; d = no effect was observed. The class given is functional, organism-based. The gist of the method:
as §3

As to `CC(=O)N(C)C(C)C#CCN1CCCC1` (centres undefined), the 50% effective dose (ED50) with Mus musculus [1] came to 0.75 µmol/kg; in the data set on Mus musculus [2] it was 0.63 µmol/kg; with Mus musculus [3], 0.37 µmol/kg; in the data set with Mus musculus [4] it was 0.65 µmol/kg. Besides, the Kd in the data set filed under Cavia porcellus [5] stood at 0.24 µM; in the data set filed under Cavia porcellus [10], 0.14 µM. In data set [6], the LD50 stood at 665 µmol/kg. In addition, the Emax is listed as 82.6 in the data set listed under Cavia porcellus [7] and less than 5 in the data set filed under Cavia porcellus [9]. Moreover, the EC50 in the data set filed under Cavia porcellus [8] was 0.19 µM. The compound further yielded a Relative efficacy in the data set listed under Cavia porcellus [11] of 0.012.

For the compound `CN1[C@@H]2CC[C@H]1C[C@@H](OC(=O)C(CO)c1ccccc1)C2` (some centres undefined) [ATROPINE], the ED50 in the data set with Mus musculus [2] was determined as 0.57 µmol/kg.

On to `CC1CCC(=O)N1CC#CCN1CCC1` (centres undefined), for which the ED50 in the data set on Mus musculus [1] is 4.9 µmol/kg; in the data set on Mus musculus [2], 4.6 µmol/kg; in the data set with Mus musculus [3] it was 0.71 µmol/kg; in the data set on Mus musculus [4] it was 1.3 µmol/kg. Further, the figures for the Relative efficacy in the data set filed under Cavia porcellus [12] and in the data set listed under Cavia porcellus [11] were 0.022 and 0.02, respectively. In addition, the dissociation constant (Kd) amounted to 0.52 µM in the data set listed under Cavia porcellus [5] and 0.58 µM in the data set listed under Cavia porcellus [10]. Further, the 50% lethal dose (LD50) in [6] stood at 192 µmol/kg. The Emax in the data set filed under Cavia porcellus [7] turned out to be 90; in the data set filed under Cavia porcellus [9], 21.4. The EC50 worked out at 0.23 µM in the data set filed under Cavia porcellus [8] and 4.6 µM in the data set filed under Cavia porcellus [13].

As to `CC1CCC(=O)N1CC#CCN(C)C` (centres undefined), the 50% effective dose (ED50) was 13.1 µmol/kg with Mus musculus [1], 22.8 µmol/kg in the data set with Mus musculus [2], 1.5 µmol/kg with Mus musculus [3] and 4 µmol/kg in the data set with Mus musculus [4]. The Relative efficacy was determined as 0.064 in the data set filed under Cavia porcellus [12] and 0.04 in the data set filed under Cavia porcellus [11]. Moreover, the figures for the dissociation constant (Kd) in the data set listed under Cavia porcellus [5] and in the data set filed under Cavia porcellus [10] were 4.3 µM and 11.8 µM, respectively. In data set [6], the LD50 was found to be 402 µmol/kg. For the same compound, the results for the Emax in the data set filed under Cavia porcellus [7] and in the data set listed under Cavia porcellus [9] were 102 and 58.1, respectively. In addition, the EC50 in the data set listed under Cavia porcellus [8] was found to be 0.91 µM; in the data set filed under Cavia porcellus [13] it was 15 µM.

For `CC[N+](C)(C)CC#CCN1C(=O)CCC1C.[I-]` (centres undefined), the dissociation constant (Kd) in the data set filed under Cavia porcellus [5] is 4.9 µM; in the data set filed under Cavia porcellus [10], 3.5 µM. The LD50 in data set [6] was found to be 176 µmol/kg. Further, the ED50 entry in the data set with Mus musculus [14] was “No significant blockade”. Moreover, the Emax is recorded as 28.7 in the data set listed under Cavia porcellus [7] and 0 in the data set filed under Cavia porcellus [9]. The EC50 in the data set listed under Cavia porcellus [8] was determined as 3.2 µM. The Relative efficacy in the data set filed under Cavia porcellus [11] amounted to 0.0036.

Take `C[N+](C)(C)CCOC(N)=O.[Cl-]` [CARBACHOL]: the Relative efficacy in the data set filed under Cavia porcellus [12] and in the data set filed under Cavia porcellus [11] was 1 each time. Also, the results for the Kd in the data set listed under Cavia porcellus [5] and in the data set filed under Cavia porcellus [10] were 14.1 µM and 17 µM, respectively. Further, the Emax in the data set filed under Cavia porcellus [7] and in the data set listed under Cavia porcellus [9] was 100 each time. For the same compound, the EC50 in the data set filed under Cavia porcellus [8] turned out to be 0.11 µM; in the data set listed under Cavia porcellus [13] it was 0.9 µM.

`O=C1CCCN1CC#CCN1CCCC1` [OXOTREMORINE]: the 50% effective dose (ED50) with Mus musculus [1] is 0.22 µmol/kg; with Mus musculus [3] it was 0.05 µmol/kg; in the data set on Mus musculus [4] it was 0.29 µmol/kg.

Turning to `CC1CCC(=O)N1CC#CC[N+](C)(C)C.[I-]` (centres undefined), the Relative efficacy in the data set filed under Cavia porcellus [12] stood at 0.062; in the data set filed under Cavia porcellus [11] it was 0.057. The ED50 entry with Mus musculus [15], with Mus musculus [16] and in the data set on Mus musculus [14] was “inactive” throughout. The median effective dose (ED50) in the data set with Mus musculus [4] worked out at 12 µmol/kg. The Kd in the data set filed under Cavia porcellus [5] came out at 1.7 µM; in the data set filed under Cavia porcellus [10], 2.8 µM. The same compound gave an LD50 in data set [6] of 33.6 µmol/kg. Further, the results for the Emax in the data set listed under Cavia porcellus [7] and in the data set filed under Cavia porcellus [9] were 100 and 71.4, respectively. Besides, the concentration for a half-maximal effect (EC50) in the data set filed under Cavia porcellus [8] was determined as 0.18 µM; in the data set filed under Cavia porcellus [13] it was 2 µM.

Regarding `CC1CCC(=O)N1CC#CCN1CCCC1` (centres undefined), in the data set on Mus musculus [2], the median effective dose (ED50) stood at 0.36 µmol/kg. Moreover, in data set [6], the median lethal dose (LD50) is 107 µmol/kg.

Compound `CCN(C)CC#CCN1C(=O)CCC1C` (centres undefined) returned a 50% effective dose (ED50) in the data set with Mus musculus [2] of 6.7 µmol/kg. Further, the dissociation constant Kd in the data set listed under Cavia porcellus [5] came to 1.8 µM; in the data set filed under Cavia porcellus [10], 2.5 µM. The compound also showed an LD50 in [6] of 636 µmol/kg. In addition, the Emax in the data set listed under Cavia porcellus [7] and in the data set filed under Cavia porcellus [9] was 0 throughout.

`CCN(CC)CC#CCN1C(=O)CCC1C` (centres undefined) yielded an ED50 with Mus musculus [2] of 5.1 µmol/kg. Also, the figures for the Kd in the data set listed under Cavia porcellus [5] and in the data set listed under Cavia porcellus [10] were 1.1 µM and 2.1 µM, respectively. The compound also displayed an LD50 in data set [6] of 720 µmol/kg. The Emax in the data set listed under Cavia porcellus [7] and in the data set listed under Cavia porcellus [9] was 0 in each case.
